# No end group written: not given here.
# T1: MORC3 CW domain (residues 407-455), crystallised (human, UniProt Q14149 407-455)
# T1 chain (looked up): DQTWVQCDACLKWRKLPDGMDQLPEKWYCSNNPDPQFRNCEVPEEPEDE
# Assays:
# [1] = target: MORC3 CW domain (wild type, GST tag cleaved) (human); test: other fluorescence titration
# MORC3-CW E453A (human) = test: ITC
# [2] = target: T1, MORC3 CW domain (residues 407-455), …; test: crystal structure
# [3] = tested on: nuclear bodies (NBs) in HeLa cells; test: Confocal immunofluorescence of FLAG-tagged MORC3; assay type: cell-based; settings: 48 h post transfection, anti-FLAG
# In short: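 HeLa in DMEM/10% FBS/penicillin-streptomycin grown on chamber slides, transiently transfected (TurboFect) with WT or CW-mutant 3xFLAG-MORC3 (C416S, C416A, W419A). At 48 h: cold methanol fixation (−20°C, 10 min), 1% BSA block 30 min, anti-FLAG 1:200 for 1 h at 25°C, then Alexa Fluor 647 secondary 1:1000 for 1 h. DAPI mount; confocal imaging with 100X objective.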
# chromatin in HeLa cells = test: Chromatin association assay; assay type: cell-based; settings: 48 h post transfection, fractionation and immunoblot
# In short: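 HeLa cells (DMEM, 10% FBS, pen/strep) are transfected with full-length human N-terminal 3xFLAG-MORC3, WT or CW mutants, and trypsinized at 48 h. The washed chromatin pellet is nuclease-solubilized. Fractions (1–5 µg) are immunoblotted for FLAG, β-tubulin and H3.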
Molecule,Kd [1],nuclear localization [3],association with chromatin (chromatin in HeLa cells),other results
histone H3K4me1 peptide,740 nM,,,
histone H3K4me2 peptide,670 nM,,,
histone H3K4me3 peptide (residues 1-12 of H3) (from UniProt P68431 2-13),640 nM,,,
MORC3 His-ATPase domain (aa 1-392) (domain or fragment) MAAQPPRGIRLSALCPKFLHTNSTSHTWPFSAVAELIDNAYDPDVNAKQIWIDKTVINDHICLTFTDNGNGMTSDKLHKMLSFGFSDKVTMNGHVPVGLYGNGFKSGSMRLGKDAIVFTKNGESMSVGLLSQTYLEVIKAEHVVVPIVAFNKHRQMINLAESKASLAAILEHSLFSTEQKLLAELDAIIGKKGTRIIIWNLRSYKNATEFDFEKDKYDIRIPEDLDEITGKKGYKKQERMDQIAPESDYSLRAYCSILYLKPRMQIILRGQKVKTQLVSKSLAYIERDVYRPKFLSKTVRITFGFNCRNKDHYGIMMYHRNRLIKAYEKVGCQLRANNMGVGVVGIIECNFLKPTHNKQDFDYTNEYRLTITALGEKLNDYWNEMKVKKNTE,,,,Kd (MORC3-CW E453A (human)): 9000 nM; stoichiometry N (MORC3-CW E453A (human)): 1
"ARTK(Me3)QTARKSTG (peptide, UniProt P68431 2-13, looked up) [histone H3K4me3 peptide (residues 1-12 of H3)]",,,,binding result [2]: binds
"WT FLAG-MORC3: FLAG-tagged full length wild-type MORC3 (protein, UniProt Q14149 1-939, looked up, full-length FLAG tag) MAAQPPRGIRLSALCPKFLHTNSTSHTWPFSAVAELIDNAYDPDVNAKQIWIDKTVINDHICLTFTDNGNGMTSDKLHKMLSFGFSDKVTMNGHVPVGLYGNGFKSGSMRLGKDAIVFTKNGESMSVGLLSQTYLEVIKAEHVVVPIVAFNKHRQMINLAESKASLAAILEHSLFSTEQKLLAELDAIIGKKGTRIIIWNLRSYKNATEFDFEKDKYDIRIPEDLDEITGKKGYKKQERMDQIAPESDYSLRAYCSILYLKPRMQIILRGQKVKTQLVSKSLAYIERDVYRPKFLSKTVRITFGFNCRNKDHYGIMMYHRNRLIKAYEKVGCQLRANNMGVGVVGIIECNFLKPTHNKQDFDYTNEYRLTITALGEKLNDYWNEMKVKKNTEYPLNLPVEDIQKRPDQTWVQCDACLKWRKLPDGMDQLPEKWYCSNNPDPQFRNCEVPEEPEDEDLVHPTYEKTYKKTNKEKFRIRQPEMIPRINAELLFRPTALSTPSFSSPKESVPRRHLSEGTNSYATRLLNNHQVPPQSEPESNSLKRRLSTRSSILNAKNRRLSSQFENSVYKGDDDDEDVIILEENSTPKPAVDHDIDMKSEQSHVEQGGVQVEFVGDSEPCGQTGSTSTSSSRCDQGNTAATQTEVPSLVVKKEETVEDEIDVRNDAVILPSCVEAEAKIHETQETTDKSADDAGCQLQELRNQLLLVTEEKENYKRQCHMFTDQIKVLQQRILEMNDKYVKKETCHQSTETDAVFLLESINGKSESPDHMVSQYQQALEEIERLKKQCSALQHVKAECSQCSNNESKSEMDEMAVQLDDVFRQLDKCSIERDQYKSEVELLEMEKSQIRSQCEELKTEVEQLKSTNQQTATDVSTSSNIEESVNHMDGESLKLRSLRVNVGQLLAMIVPDLDLQQVNYDVDVVDEILGQVVEQMSEISST",,localized to NBs,purifies in the chromatin and soluble fractions,
"C416S: FLAG-tagged MORC3 mutant in CW domain that disrupts the CW structure (protein, UniProt Q14149 1-939, looked up, variant C416S, full-length FLAG tag) MAAQPPRGIRLSALCPKFLHTNSTSHTWPFSAVAELIDNAYDPDVNAKQIWIDKTVINDHICLTFTDNGNGMTSDKLHKMLSFGFSDKVTMNGHVPVGLYGNGFKSGSMRLGKDAIVFTKNGESMSVGLLSQTYLEVIKAEHVVVPIVAFNKHRQMINLAESKASLAAILEHSLFSTEQKLLAELDAIIGKKGTRIIIWNLRSYKNATEFDFEKDKYDIRIPEDLDEITGKKGYKKQERMDQIAPESDYSLRAYCSILYLKPRMQIILRGQKVKTQLVSKSLAYIERDVYRPKFLSKTVRITFGFNCRNKDHYGIMMYHRNRLIKAYEKVGCQLRANNMGVGVVGIIECNFLKPTHNKQDFDYTNEYRLTITALGEKLNDYWNEMKVKKNTEYPLNLPVEDIQKRPDQTWVQCDASLKWRKLPDGMDQLPEKWYCSNNPDPQFRNCEVPEEPEDEDLVHPTYEKTYKKTNKEKFRIRQPEMIPRINAELLFRPTALSTPSFSSPKESVPRRHLSEGTNSYATRLLNNHQVPPQSEPESNSLKRRLSTRSSILNAKNRRLSSQFENSVYKGDDDDEDVIILEENSTPKPAVDHDIDMKSEQSHVEQGGVQVEFVGDSEPCGQTGSTSTSSSRCDQGNTAATQTEVPSLVVKKEETVEDEIDVRNDAVILPSCVEAEAKIHETQETTDKSADDAGCQLQELRNQLLLVTEEKENYKRQCHMFTDQIKVLQQRILEMNDKYVKKETCHQSTETDAVFLLESINGKSESPDHMVSQYQQALEEIERLKKQCSALQHVKAECSQCSNNESKSEMDEMAVQLDDVFRQLDKCSIERDQYKSEVELLEMEKSQIRSQCEELKTEVEQLKSTNQQTATDVSTSSNIEESVNHMDGESLKLRSLRVNVGQLLAMIVPDLDLQQVNYDVDVVDEILGQVVEQMSEISST",,,did not associate with chromatin and were found only in the soluble fractions,
"C416A: FLAG-tagged MORC3 mutant in CW domain that disrupts the CW structure (protein, UniProt Q14149 1-939, looked up, variant C416A, full-length FLAG tag) MAAQPPRGIRLSALCPKFLHTNSTSHTWPFSAVAELIDNAYDPDVNAKQIWIDKTVINDHICLTFTDNGNGMTSDKLHKMLSFGFSDKVTMNGHVPVGLYGNGFKSGSMRLGKDAIVFTKNGESMSVGLLSQTYLEVIKAEHVVVPIVAFNKHRQMINLAESKASLAAILEHSLFSTEQKLLAELDAIIGKKGTRIIIWNLRSYKNATEFDFEKDKYDIRIPEDLDEITGKKGYKKQERMDQIAPESDYSLRAYCSILYLKPRMQIILRGQKVKTQLVSKSLAYIERDVYRPKFLSKTVRITFGFNCRNKDHYGIMMYHRNRLIKAYEKVGCQLRANNMGVGVVGIIECNFLKPTHNKQDFDYTNEYRLTITALGEKLNDYWNEMKVKKNTEYPLNLPVEDIQKRPDQTWVQCDAALKWRKLPDGMDQLPEKWYCSNNPDPQFRNCEVPEEPEDEDLVHPTYEKTYKKTNKEKFRIRQPEMIPRINAELLFRPTALSTPSFSSPKESVPRRHLSEGTNSYATRLLNNHQVPPQSEPESNSLKRRLSTRSSILNAKNRRLSSQFENSVYKGDDDDEDVIILEENSTPKPAVDHDIDMKSEQSHVEQGGVQVEFVGDSEPCGQTGSTSTSSSRCDQGNTAATQTEVPSLVVKKEETVEDEIDVRNDAVILPSCVEAEAKIHETQETTDKSADDAGCQLQELRNQLLLVTEEKENYKRQCHMFTDQIKVLQQRILEMNDKYVKKETCHQSTETDAVFLLESINGKSESPDHMVSQYQQALEEIERLKKQCSALQHVKAECSQCSNNESKSEMDEMAVQLDDVFRQLDKCSIERDQYKSEVELLEMEKSQIRSQCEELKTEVEQLKSTNQQTATDVSTSSNIEESVNHMDGESLKLRSLRVNVGQLLAMIVPDLDLQQVNYDVDVVDEILGQVVEQMSEISST",,diffused throughout the nucleus,did not associate with chromatin and were found only in the soluble fractions,
"W419A: FLAG-tagged MORC3 mutant that abrogates binding to the histone H3 tail (protein, UniProt Q14149 1-939, looked up, variant W419A, full-length FLAG tag) MAAQPPRGIRLSALCPKFLHTNSTSHTWPFSAVAELIDNAYDPDVNAKQIWIDKTVINDHICLTFTDNGNGMTSDKLHKMLSFGFSDKVTMNGHVPVGLYGNGFKSGSMRLGKDAIVFTKNGESMSVGLLSQTYLEVIKAEHVVVPIVAFNKHRQMINLAESKASLAAILEHSLFSTEQKLLAELDAIIGKKGTRIIIWNLRSYKNATEFDFEKDKYDIRIPEDLDEITGKKGYKKQERMDQIAPESDYSLRAYCSILYLKPRMQIILRGQKVKTQLVSKSLAYIERDVYRPKFLSKTVRITFGFNCRNKDHYGIMMYHRNRLIKAYEKVGCQLRANNMGVGVVGIIECNFLKPTHNKQDFDYTNEYRLTITALGEKLNDYWNEMKVKKNTEYPLNLPVEDIQKRPDQTWVQCDACLKARKLPDGMDQLPEKWYCSNNPDPQFRNCEVPEEPEDEDLVHPTYEKTYKKTNKEKFRIRQPEMIPRINAELLFRPTALSTPSFSSPKESVPRRHLSEGTNSYATRLLNNHQVPPQSEPESNSLKRRLSTRSSILNAKNRRLSSQFENSVYKGDDDDEDVIILEENSTPKPAVDHDIDMKSEQSHVEQGGVQVEFVGDSEPCGQTGSTSTSSSRCDQGNTAATQTEVPSLVVKKEETVEDEIDVRNDAVILPSCVEAEAKIHETQETTDKSADDAGCQLQELRNQLLLVTEEKENYKRQCHMFTDQIKVLQQRILEMNDKYVKKETCHQSTETDAVFLLESINGKSESPDHMVSQYQQALEEIERLKKQCSALQHVKAECSQCSNNESKSEMDEMAVQLDDVFRQLDKCSIERDQYKSEVELLEMEKSQIRSQCEELKTEVEQLKSTNQQTATDVSTSSNIEESVNHMDGESLKLRSLRVNVGQLLAMIVPDLDLQQVNYDVDVVDEILGQVVEQMSEISST",,diffused throughout the nucleus,did not associate with chromatin and were found only in the soluble fractions,

# — article PMC5074691 (Cell reports, 2016)
